A selection: hits, their analogues and other compounds. The true share with any hit is near 1.4%.
A3A deaminase = inhibitors of human APOBEC3A DNA deaminase; actives 0.41% (n = 330,000); recombinant A3A, FAM/TAMRA ssDNA deamination fluorescence; P31941; AID 493011; inhibition, % at 20 µM;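 active means at least 40% inhibition at 20 µM here, with at most 30% in a related deaminase screen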
Target sequence (P31941 whole entry, looked up): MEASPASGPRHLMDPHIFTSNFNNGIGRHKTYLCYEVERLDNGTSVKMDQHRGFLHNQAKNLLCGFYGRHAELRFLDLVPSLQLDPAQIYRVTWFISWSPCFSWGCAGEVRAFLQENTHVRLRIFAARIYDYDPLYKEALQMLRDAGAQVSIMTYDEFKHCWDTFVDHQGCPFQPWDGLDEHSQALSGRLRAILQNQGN
APJ antag = antagonists of human APJ apelin receptor. P35414. CHO-K1 APJ beta-arrestin complementation, luminescence. inhibition, % at 20 µM. actives 0.32% (n = 330,000). AID 2521;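 active means inhibition above about 40% at 20 µM, limit read from the data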;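 further: cells challenged with 10 nM apelin-13 agonist together with compound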
CCR6 antagonist = blocks CCL20-driven beta-arrestin recruitment at human CCR6. P51684. CHO-K1 CCR6 PathHunter beta-arrestin, luminescence, CCL20-stimulated. inhibition, % at 20 µM. actives 0.49% (n = 340,000). AID 493098;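 active means compounds whose inhibition of the agonist-driven luminescence signal at 20 µM reaches about 50%, limit read from the data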;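 further: cells stimulated with CCL20 at 14 nM final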
CXCR6 inh = CXCR6 (human) receptor inhibition; O00574; CHO-K1 PathHunter CXCR6 beta-arrestin, luminescence; inhibition, % at 20 µM; actives 0.36% (n = 360,000); AID 602244; in the data active means inhibition above about 34%, passing the limit was not always enough;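 further: antagonist mode with CXCL16 agonist at 10 nM final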
Target sequence (O00574 whole entry, looked up): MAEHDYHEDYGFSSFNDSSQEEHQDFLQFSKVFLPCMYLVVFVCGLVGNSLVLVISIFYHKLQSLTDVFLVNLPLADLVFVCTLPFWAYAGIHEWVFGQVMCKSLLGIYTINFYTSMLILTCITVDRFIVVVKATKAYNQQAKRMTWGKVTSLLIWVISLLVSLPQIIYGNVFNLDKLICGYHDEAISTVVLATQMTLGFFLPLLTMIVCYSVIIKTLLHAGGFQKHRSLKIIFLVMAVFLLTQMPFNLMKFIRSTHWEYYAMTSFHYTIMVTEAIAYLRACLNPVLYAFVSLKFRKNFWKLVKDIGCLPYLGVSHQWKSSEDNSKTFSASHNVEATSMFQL
APOBEC3G inh = blocks human APOBEC3G single-stranded DNA deamination; inhibition, % at 20 µM; actives 0.28% (n = 330,000); AID 493012; Q9HC16; recombinant A3G, ssDNA deamination FAM/TAMRA fluorescence;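 active means inhibition of at least 40% at 20 µM, with no more than 30% in the related APOBEC3A deaminase screen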
APJ agonist = agonists of human APJ apelin receptor | actives 0.11% (n = 330,000) | P35414 | CHO-K1 APJ PathHunter beta-arrestin, luminescence; 0% DMSO wells, 100% apelin | AID 2520 | activation, % at 20 µM;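 active means activation more than six SD over the plate average, tested at 20 µM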
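assay system = CHO-K1 APJ beta-arrestin complementation cell line | input = cell density 1000 per well | dosing = compound 20 µM once, DMSO 1% | timing = compound 90 min 25 °C, reagent 1 h | measured by = luminescence from split beta-galactosidase complementation, Galacton Star/Emerald II substrate | read-out basis = APJ agonist activity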
A3A conf = APOBEC3A (human) deaminase inhibition, confirmed. shares compounds with A3A deaminase. recombinant A3A, ssDNA deaminase UDG fluorescence assay. inhibition, % at 20 µM. actives 63% (n = 1,400);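 active means inhibition reaching a set limit, 80% of the first screen's cutoff, at 20 µM in any replicate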
UDG ctr A3A = inhibits UDG, flagging false APOBEC3A inhibitors. AID 504714. UDG counterscreen, FAM/TAMRA uracil oligo fluorescence. 1,000 tested, under 10 active. inhibition, % at 20 µM. shares compounds with A3A deaminase; call rule not given here
Of the large screens only hits and unclear results are named; the others gave an inactive call (follow-up assays come after a bar, where shown).

COC(=O)c1cc(NC(=O)Cc2cccs2)cc(C(=O)OC)c1	A3A deaminase 64 | A3A conf 48
O=C(O)c1cc(Cl)c2c(c1)OCO2	A3A deaminase 42.8 | A3A conf inactive
CCc1ccc(NC(=O)C(C)OC(=O)Cn2[nH]c(=O)c3ccccc3c2=O)cc1 (stereo unspecified)	none (no result: A3A deaminase, APJ antag, CCR6 antagonist, APOBEC3G inh, APJ agonist)
O=C(O)c1ccc(N/N=C/C=C/c2ccc([N+](=O)[O-])o2)cc1	A3A deaminase 48 (no result: CCR6 antagonist) | A3A conf 41
CC(=O)Nc1nnc(SCC(=O)NCCOc2ccccc2)s1	A3A deaminase 57 | A3A conf 63 | UDG ctr A3A inactive
COCCNc1nc(NCCOc2ccccc2)c2sc(-c3ccccc3)cc2n1	none (no result: A3A deaminase, APJ antag, CCR6 antagonist, APOBEC3G inh, APJ agonist)
Cc1cc(/C=C2\Sc3ccccc3N2C)cc(C)[n+]1CC1CCCO1 (stereo unspecified)	none
Cn1cc([N+](=O)[O-])c(C(=O)n2cccn2)n1	none
COc1cc2c(cc1OC)C(c1ccc(Br)cc1)N(C(=O)c1ccccc1C(=O)O)CC2 (stereo unspecified)	none
C[n+]1cnn2c1SCC1(COC1)C2	A3A deaminase 45.4 | A3A conf 85.0 | UDG ctr A3A inactive
CC(=O)Nc1ccc(NC(=O)c2nc(S(=O)(=O)Cc3ccccc3)ncc2Cl)cc1	none
CCC(=O)/C=C1\Sc2ccc(OC)cc2N1CCO	none
CCC1=[N+](C)c2cccc3cccc(c23)N1C	A3A deaminase 65 | A3A conf 78 | UDG ctr A3A inactive
Cc1ccc(C)c(NC(=O)c2ncn[nH]2)c1	A3A deaminase 45.3 | A3A conf 40.8 | UDG ctr A3A inactive
COc1ccc(-c2ccc(N3C(c4cc(OC)cc(OC)c4)=Cc4ccc(OC)cc4C3CC(C)=O)cc2)cc1 (stereo unspecified)	none (no result: A3A deaminase, APJ antag, CCR6 antagonist, APOBEC3G inh, APJ agonist)
CNc1ccccc1C(C)(C)c1cn(-c2ccc([N+](=O)[O-])cc2)nn1	none
O=C(CSC1=NCCS1)NC1CCCCC1	A3A deaminase 49.2 | A3A conf 52.1 | UDG ctr A3A inactive
COCCCNC(=O)c1ccc(S(=O)(=O)c2ccc(C)cc2)c(NC(C)=O)c1	none
CC(C[N+](C)(C)C)OC(=O)C1(c2ccccc2)CCCC1 (stereo unspecified)	A3A deaminase 44 | A3A conf 66 | UDG ctr A3A inactive
COc1ccc(NC(C)=[N+](C)CCNS(=O)(=O)c2ccc(Cl)cc2)cc1	A3A deaminase 46 | A3A conf inactive
COc1ccc(N2C(=O)CC(Sc3nnc(-c4ccccc4)o3)C2=O)cc1 (stereo unspecified)	none (no result: CCR6 antagonist)
Cc1ccc(C)c2nc3sc(C(=O)N4CCOCC4)c(N)c3cc12	none
COc1cccc2sc(Nc3nnc(-c4ccc(F)cc4)o3)nc12	none
COC(=O)Cn1c2[n+](c3ccccc31)CC(O)CS2 (stereo unspecified)	none
CCN(c1ccccc1)S(=O)(=O)c1cccc(C(=O)OCC(=O)Nc2ccc(NC(C)=O)cc2)c1	none
CC(C)(C)OC(=O)N1CCC[C@H]1c1nnc(SCC(=O)Nc2cccc(Cl)c2)o1	none
CCCn1c(=O)c2sccc2n2c(CCCC(=O)NCc3ccco3)nnc12	A3A deaminase 46.0 | A3A conf 34.5
Cc1nnc(SCC(=O)N2N=C(c3ccc(Cl)cc3)CC2c2ccco2)[nH]c1=O (stereo unspecified)	A3A deaminase 50 | A3A conf 10 | UDG ctr A3A inactive
Cc1cc(C(=O)O)ccc1-c1ccc(/C=C2\NC(=O)N(Cc3ccc(F)cc3)C2=O)o1	A3A deaminase 58 | A3A conf 44 | UDG ctr A3A inactive
O=C(c1ccc(S(=O)(=O)N2CCCCC2)cc1)N1CCN=C1SCc1cccnc1	A3A deaminase 50 | A3A conf inactive | UDG ctr A3A inactive
CC(C)(C)N(NC(=O)Nc1ccc(Cl)c(Cl)c1)C(=O)c1ccccc1	A3A deaminase 40 | A3A conf inactive
CC(C)(C)[C@@H]1COC(=O)[C@H](Cc2ccc(F)cc2)CC/C=C\C[C@@H](CC(=O)NCCO)C(=O)N1	none
O=C(CSC(=S)N1CCCC1)N(Cc1nnc(-c2ccccc2Cl)o1)C1CC1	none
COc1ccc2c(c1)c(=O)oc1cc(OCC(=O)N3CCC(C)CC3)ccc12	A3A deaminase 54 | A3A conf 49 | UDG ctr A3A inactive
CC(C)c1ccc(/C=C/C(=O)Nc2nc3ccc([N+](=O)[O-])cc3s2)cc1	none
Cc1noc(NS(=O)(=O)c2ccc(NS(=O)(=O)c3ccc(C(C)(C)C)cc3)cc2)c1C	none (no result: A3A deaminase, APJ antag, CCR6 antagonist, APOBEC3G inh, APJ agonist)
Cc1ccc(NC(=O)c2ccc(OCC3CCCO3)cc2)cc1Cl (stereo unspecified)	none (no result: A3A deaminase, APJ antag, CCR6 antagonist, APOBEC3G inh, APJ agonist)
Cc1c(NC(=O)c2ncn[nH]2)cccc1-c1nc2ccccc2s1	A3A deaminase 75.1 | A3A conf 71.5 | UDG ctr A3A inactive
CCCCn1c(N)c(N(CC)C(=O)c2ccc(Cl)c(Cl)c2)c(=O)[nH]c1=O	none
CCOC(=O)C1=C(C)N=C2SCCC(=O)N2C1c1cc(Br)ccc1OC (stereo unspecified)	A3A deaminase 40 | A3A conf inactive | UDG ctr A3A inactive
O=C(NCCOc1ccc(Cl)cc1)c1ccco1	none
O=C(NCc1ccc2c(c1)OCO2)C(=O)Nc1ccccc1	none
O=C1CCCC/C1=C\Nc1ccc(Cl)cn1	A3A deaminase 42 | A3A conf inactive
CCCN(CC(=O)Nc1cc(Cl)ccc1Cl)C(=O)/C=C/c1ccco1	A3A deaminase 77 | A3A conf inactive | UDG ctr A3A inactive
C=CCn1c(=O)c(C(=O)NC(C)c2ccccc2)c(O)c2ccccc21 (stereo unspecified)	none
C=CCn1c(O)c(C2=c3ccccc3=NC2=O)s/c1=N/c1nccs1	none
O=C1CN=C(Nc2ccccc2Cl)N1Cc1ccc2c(c1)OCO2	A3A deaminase 96 | A3A conf inactive | UDG ctr A3A inactive
CC(=O)Nc1ccc2nc(SCC(=O)NCCOc3ccccc3)sc2c1	none
Nc1ccc(-c2ccc(N)c(C(=O)O)c2)cc1C(=O)O	A3A deaminase 48 | A3A conf 37 | UDG ctr A3A inactive
CCCCN(C)CCNC(=O)CN1C(=O)CSc2ccc(S(=O)(=O)N3CCOCC3)cc21	none
CCOC(=O)[C@]12CCCC=C1N(Cc1cccc3ccccc13)C(=O)[C@H](CC(=O)NCCc1ccccc1OC)C2	none (no result: A3A deaminase, APJ antag, CCR6 antagonist, APOBEC3G inh, APJ agonist)
